From ChEMBL document CHEMBL1153968, “Discovery of 5-pyrrolopyridinyl-2-thiophenecarboxamides as potent AKT kinase inhibitors” (Bioorg Med Chem Lett, 2009)

Key:
[1] = biological target: RAC-alpha serine/threonine-protein kinase (Homo sapiens, UniProt P31749); assay: Inhibition of AKT1
In short: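 AKT1 enzyme IC50 from the standard high-throughput AKT enzyme assay.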

[2] = Inhibition of AKT-mediated GSK3-beta phosphorylation in human BT474 cells by mechanistic assay; format: cell-based; conditions: BT-474
In short: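 Cellular mechanistic assay in BT474 cells measuring inhibition of GSK3β phosphorylation, reported as IC50.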

[3] = biological target: RAC-gamma serine/threonine-protein kinase (Homo sapiens, UniProt Q9Y243); assay: Inhibition of AKT3
Sequence of RAC-gamma serine/threonine-protein kinase (Q9Y243 whole entry): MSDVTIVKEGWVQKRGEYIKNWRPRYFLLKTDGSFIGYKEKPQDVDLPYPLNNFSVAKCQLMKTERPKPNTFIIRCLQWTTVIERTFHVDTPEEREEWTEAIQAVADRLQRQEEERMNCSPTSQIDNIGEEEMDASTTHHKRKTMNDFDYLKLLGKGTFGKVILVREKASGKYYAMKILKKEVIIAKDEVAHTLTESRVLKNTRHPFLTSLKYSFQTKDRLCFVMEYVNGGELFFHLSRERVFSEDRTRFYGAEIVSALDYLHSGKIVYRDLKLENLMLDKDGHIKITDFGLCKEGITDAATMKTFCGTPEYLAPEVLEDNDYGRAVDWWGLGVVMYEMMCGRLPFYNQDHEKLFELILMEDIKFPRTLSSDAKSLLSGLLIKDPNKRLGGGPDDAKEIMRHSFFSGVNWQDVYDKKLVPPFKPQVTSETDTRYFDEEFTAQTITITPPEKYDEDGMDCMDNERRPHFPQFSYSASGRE

BT-474 = assay: Cytotoxicity against human BT474 cells; format: functional, cell-based
In short: (§1)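 Inhibition of cell proliferation, reported as IC50. AKT-sensitive lines were BT474 and LNCaP; HFF was the non-tumour-derived line.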

LNCaP = assay: Cytotoxicity against human LNCAP cells; format: functional, cell-based; in short: as §1
HFF = assay: Cytotoxicity against human HFF cells; format: cell-based; in short: as §1
[4] = Cmax in rat at 2 mg/kg, iv after 24 hrs; format: ADME, organism-based; set-up: dose 2 mg/kg, route intravenous; conditions: in vivo
In short: (§2)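 iv/po crossover pharmacokinetic study in conscious male rats, n = 3. Dosing was 2 mg/kg iv and 10 mg/kg po.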

[5] = Clearance in rat at 2 mg/kg, iv after 24 hrs; format: ADME, organism-based; set-up: dose 2 mg/kg, route intravenous; conditions: in vivo; in short: as §2
[6] = Half life in rat at 2 mg/kg, iv after 24 hrs; format: ADME, organism-based; set-up: dose 2 mg/kg, route intravenous; conditions: in vivo; in short: as §2
[7] = (§3) AUC (0 to t) in rat at 2 mg/kg, iv after 24 hrs; format: ADME, organism-based, Plasma; set-up: time < 24 hr, dose 2 mg/kg, route intravenous; conditions: plasma; in short: as §2
[8] = Cmax in rat at 10 mg/kg, po after 24 hrs; format: ADME, organism-based; set-up: dose 10 mg/kg, route oral; conditions: in vivo; in short: as §2
[9] = Half life in rat at 10 mg/kg, po after 24 hrs; format: ADME, organism-based; set-up: dose 10 mg/kg, route oral; conditions: in vivo; in short: as §2
[10] = (§4) AUC (0 to t) in rat at 10 mg/kg, po after 24 hrs; format: ADME, organism-based, Plasma; set-up: time < 24 hr, dose 10 mg/kg, route oral; conditions: plasma; in short: as §2
[11] = (§5) Oral bioavailability in rat at 10 mg/kg after 24 hrs; format: ADME, organism-based; conditions: in vivo; in short: as §2
Mus musculus = assay: Inhibition of GSK3-beta phosphorylation in human BT474 xenografted ip dosed mouse after 4 hrs administered once relative to control; format: functional, organism-based
In short: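 BT474 tumour-bearing xenograft mice received a single ip injection at 6.25, 12.5 or 25 mg/kg. Vehicle was 5% dextrose, pH 4.0. Tumours were harvested 4 h post-dose and pGSK3β levels compared with the vehicle group.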

[12] = biological target: Protein kinase C alpha type (Homo sapiens, UniProt P17252); assay: Inhibition of PKCalpha
[13] = biological target: Glycogen synthase kinase-3 beta (Homo sapiens, UniProt P49841); assay: Inhibition of GSK3-beta
Sequence of Glycogen synthase kinase-3 beta (P49841 whole entry): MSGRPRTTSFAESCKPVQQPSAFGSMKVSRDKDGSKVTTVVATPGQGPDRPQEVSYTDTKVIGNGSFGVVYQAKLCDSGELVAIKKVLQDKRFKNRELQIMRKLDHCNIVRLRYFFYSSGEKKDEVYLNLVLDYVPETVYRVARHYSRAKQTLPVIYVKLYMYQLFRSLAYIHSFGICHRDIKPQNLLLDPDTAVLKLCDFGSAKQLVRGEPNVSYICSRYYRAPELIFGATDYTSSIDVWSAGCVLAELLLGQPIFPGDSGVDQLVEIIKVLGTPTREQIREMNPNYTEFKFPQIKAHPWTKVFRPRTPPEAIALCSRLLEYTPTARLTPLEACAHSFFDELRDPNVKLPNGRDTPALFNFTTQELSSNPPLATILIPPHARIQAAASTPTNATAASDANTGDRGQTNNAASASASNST

[14] = biological target: MAP kinase-activated protein kinase 2 (Homo sapiens, UniProt P49137); assay: Inhibition of MAPKAPK2
Sequence of MAP kinase-activated protein kinase 2 (P49137 whole entry): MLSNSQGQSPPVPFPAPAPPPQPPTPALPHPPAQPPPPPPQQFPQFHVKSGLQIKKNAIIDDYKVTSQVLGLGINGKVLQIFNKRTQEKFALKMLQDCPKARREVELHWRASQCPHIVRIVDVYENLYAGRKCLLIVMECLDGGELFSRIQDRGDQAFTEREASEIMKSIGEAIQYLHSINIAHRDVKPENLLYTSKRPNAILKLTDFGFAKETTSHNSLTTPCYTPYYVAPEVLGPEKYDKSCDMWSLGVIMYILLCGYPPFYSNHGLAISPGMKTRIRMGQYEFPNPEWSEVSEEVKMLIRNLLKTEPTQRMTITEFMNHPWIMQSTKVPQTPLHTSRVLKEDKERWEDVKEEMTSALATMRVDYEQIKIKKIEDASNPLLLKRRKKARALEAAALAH

[15] = biological target: Serine/threonine-protein kinase pim-1 (Homo sapiens, UniProt P11309); assay: Inhibition of PIM1
Sequence of Serine/threonine-protein kinase pim-1 (P11309 whole entry): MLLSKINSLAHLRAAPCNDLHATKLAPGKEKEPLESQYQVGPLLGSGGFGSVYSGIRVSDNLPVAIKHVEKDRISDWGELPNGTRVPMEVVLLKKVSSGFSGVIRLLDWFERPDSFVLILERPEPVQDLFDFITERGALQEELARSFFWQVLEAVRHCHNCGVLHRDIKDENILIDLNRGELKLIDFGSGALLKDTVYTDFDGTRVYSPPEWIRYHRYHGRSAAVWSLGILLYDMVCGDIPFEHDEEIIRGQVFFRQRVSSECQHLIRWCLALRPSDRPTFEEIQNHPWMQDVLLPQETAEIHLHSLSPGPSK

[16] = biological target: Epidermal growth factor receptor (Homo sapiens, UniProt P00533)
Sequence of Epidermal growth factor receptor (P00533 whole entry): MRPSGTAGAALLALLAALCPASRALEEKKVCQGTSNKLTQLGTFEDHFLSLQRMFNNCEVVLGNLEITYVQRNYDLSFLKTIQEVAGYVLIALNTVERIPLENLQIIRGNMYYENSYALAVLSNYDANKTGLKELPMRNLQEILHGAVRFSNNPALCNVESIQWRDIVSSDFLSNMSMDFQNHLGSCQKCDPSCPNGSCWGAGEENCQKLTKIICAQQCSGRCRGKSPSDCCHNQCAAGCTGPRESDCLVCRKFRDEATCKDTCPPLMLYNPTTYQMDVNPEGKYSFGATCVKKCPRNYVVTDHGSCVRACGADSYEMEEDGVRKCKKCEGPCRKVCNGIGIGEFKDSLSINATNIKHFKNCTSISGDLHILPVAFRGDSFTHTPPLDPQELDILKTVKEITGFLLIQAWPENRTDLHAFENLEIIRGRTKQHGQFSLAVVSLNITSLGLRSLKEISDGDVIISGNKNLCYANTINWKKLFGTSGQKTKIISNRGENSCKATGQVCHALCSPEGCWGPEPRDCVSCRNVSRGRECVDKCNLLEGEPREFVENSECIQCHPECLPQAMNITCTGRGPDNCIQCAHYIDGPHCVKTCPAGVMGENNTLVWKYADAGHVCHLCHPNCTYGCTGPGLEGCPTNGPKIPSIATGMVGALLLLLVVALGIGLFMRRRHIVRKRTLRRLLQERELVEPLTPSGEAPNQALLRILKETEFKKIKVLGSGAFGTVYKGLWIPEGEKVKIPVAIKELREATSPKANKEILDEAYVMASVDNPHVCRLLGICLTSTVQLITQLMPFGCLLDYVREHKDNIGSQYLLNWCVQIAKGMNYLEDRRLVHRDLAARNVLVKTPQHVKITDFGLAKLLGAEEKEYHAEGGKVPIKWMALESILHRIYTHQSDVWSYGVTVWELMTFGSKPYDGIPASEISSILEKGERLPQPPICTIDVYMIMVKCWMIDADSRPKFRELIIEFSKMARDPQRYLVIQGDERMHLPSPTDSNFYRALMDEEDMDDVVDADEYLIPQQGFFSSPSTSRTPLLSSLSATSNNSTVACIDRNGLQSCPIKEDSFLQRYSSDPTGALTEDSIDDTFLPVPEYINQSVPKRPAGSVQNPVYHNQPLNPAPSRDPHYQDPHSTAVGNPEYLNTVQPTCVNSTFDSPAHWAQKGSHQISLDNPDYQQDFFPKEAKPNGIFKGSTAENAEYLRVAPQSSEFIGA

Rattus norvegicus [17] = assay: as §3; format: ADME, organism-based, Plasma; set-up: time < 24 hr, dose 2 mg/kg, route intravenous; conditions: in vivo, 24 h; in short: as §2
Rattus norvegicus [18] = assay: as §4; format: ADME, organism-based, Plasma; set-up: time < 24 hr, dose 10 mg/kg, route oral; conditions: in vivo, 24 h; in short: as §2
Rattus norvegicus [19] = assay: as §5; format: ADME, organism-based; conditions: in vivo, 24 h; in short: as §2

Sequence of RAC-alpha serine/threonine-protein kinase (P31749 whole entry): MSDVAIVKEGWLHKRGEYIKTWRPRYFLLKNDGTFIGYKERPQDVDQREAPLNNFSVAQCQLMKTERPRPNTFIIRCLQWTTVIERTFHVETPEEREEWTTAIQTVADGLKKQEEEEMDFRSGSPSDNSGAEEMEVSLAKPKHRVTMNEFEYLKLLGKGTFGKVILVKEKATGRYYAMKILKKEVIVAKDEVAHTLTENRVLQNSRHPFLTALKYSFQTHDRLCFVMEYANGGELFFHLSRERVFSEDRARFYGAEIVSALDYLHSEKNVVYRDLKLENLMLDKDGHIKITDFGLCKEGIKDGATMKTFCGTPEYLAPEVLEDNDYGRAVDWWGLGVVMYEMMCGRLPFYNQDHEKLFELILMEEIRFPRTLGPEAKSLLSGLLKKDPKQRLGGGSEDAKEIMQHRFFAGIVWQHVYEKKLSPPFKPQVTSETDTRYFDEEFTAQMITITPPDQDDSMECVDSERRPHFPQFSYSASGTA

Compound	IC50 [1] [nM]	IC50 [2] [nM]	Ki [1] [nM]	IC50 [3] [nM]	IC50 (BT-474) [nM]	IC50 (LNCaP) [nM]	IC50 (HFF) [nM]	other results
NCC(CNc1ccc(-c2ccnc3[nH]ccc23)s1)c1ccccc1 (stereo unspecified)	250	> 10000						
NCC(NC(=O)c1cc(-c2cccnc2)c(-c2ccnc3[nH]ccc23)s1)c1ccccc1 (stereo unspecified)	63	6000						
NCC(NC(=O)c1cc(-c2cn[nH]c2)c(-c2ccnc3[nH]ccc23)s1)c1ccccc1 (stereo unspecified)	63	2500						
CN(C)CC(NC(=O)c1cc(Br)c(-c2ccnc3[nH]ccc23)s1)c1ccccc1 (stereo unspecified)	20	> 10000						
NCC(NCc1ccc(-c2ccnc3[nH]ccc23)s1)c1ccccc1 (stereo unspecified)	100	> 10000						
NC[C@H](CC1CCCCC1)NC(=O)c1cc(Br)c(-c2ccnc3[nH]ccc23)s1	1	1900	0.79	3	2600	440		
NC[C@H](Cc1ccncc1)NC(=O)c1cc(Br)c(-c2ccnc3[nH]ccc23)s1		1900	2		2300	750	3600	
NCC(NC(=O)c1cc(-c2ccccc2)c(-c2ccnc3[nH]ccc23)s1)c1ccccc1 (stereo unspecified)	50	10000						
NC(CNC(=O)c1cc(Br)c(-c2ccnc3[nH]ccc23)s1)c1ccccc1 (stereo unspecified)	40	> 10000						
NCCC(NC(=O)c1cc(Br)c(-c2ccnc3[nH]ccc23)s1)c1ccccc1 (stereo unspecified)	8	1500						
NC[C@H](Cc1ccc(C(F)(F)F)cc1)NC(=O)c1cc(Br)c(-c2ccnc3[nH]ccc23)s1	2	2000	2	3	1200	440	1300	
NCC(C(=O)Nc1cc(Br)c(-c2ccnc3[nH]ccc23)s1)c1ccccc1 (stereo unspecified)	25	4700						
NCCCC(NC(=O)c1cc(Br)c(-c2ccnc3[nH]ccc23)s1)c1ccccc1 (stereo unspecified)	20	4800						
CC(C)NCC(Cc1ccccc1)NC(=O)c1cc(Br)c(-c2ccnc3[nH]ccc23)s1 (stereo unspecified)	10	2100						
NCC(NC(=O)c1cc(-c2c[nH]c3ncccc23)cs1)c1ccccc1 (stereo unspecified)	25	1100						
NCCNC(=O)c1cc(Br)c(-c2ccnc3[nH]ccc23)s1	158	> 10000						
NC[C@@H](Cc1ccccc1)NC(=O)c1cc(Br)c(-c2ccnc3[nH]ccc23)s1	32	6000	20	40	4500	2700	1900	

The remaining molecules from weak to strong by IC50 [2], led by results:

IC50 [1] [nM]	IC50 [2] [nM]	Ki [1] [nM]	IC50 [3] [nM]	Compound	IC50 (BT-474) [nM]	IC50 (LNCaP) [nM]	IC50 (HFF) [nM]	other results
4	1100			CCNCC(Cc1ccccc1)NC(=O)c1cc(Br)c(-c2ccnc3[nH]ccc23)s1 (stereo unspecified)				
3	1000	5	2	COc1ccc(C[C@@H](CN)NC(=O)c2cc(Br)c(-c3ccnc4[nH]ccc34)s2)cc1	1900	720	890	
40	1000			NCC(NC(=O)c1cc(-c2ccnc3[nH]ccc23)cs1)c1ccccc1 (stereo unspecified)				
6	800			NCC(NC(=O)c1cc(C2CC2)c(-c2ccnc3[nH]ccc23)s1)c1ccccc1 (stereo unspecified)				
3	780			CNCC(NC(=O)c1cc(Br)c(-c2ccnc3[nH]ccc23)s1)c1ccccc1 (stereo unspecified)				
3	560			NCC(C(=O)Nc1ccc(-c2ccnc3[nH]ccc23)s1)c1ccccc1 (stereo unspecified)				
8	500	20	20	NCC(NC(=O)c1cc(Br)c(-c2ccnc3[nH]ccc23)s1)c1ccccc1 (racemic)	4000	750	1200	Cmax [4]: 1800 ng/mL; clearance [5]: 16.7 mL/min/kg; half-life [6]: 3.6 h; AUC(0-t) at 24 h [7]: 3250 ng·h/mL; Cmax [8]: 550 ng/mL; half-life [9]: 4.1 h; AUC(0-t) at 24 h [10]: 3400 ng·h/mL; bioavailability [11]: 32%
2	260			CNCC(Cc1ccccc1)NC(=O)c1cc(Br)c(-c2ccnc3[nH]ccc23)s1 (stereo unspecified)				
16	240			NCC(NC(=O)c1ccc(-c2c[nH]c3ncccc23)s1)c1ccccc1 (stereo unspecified)				
1	220		2	NC[C@H](Cc1ccccc1F)NC(=O)c1cc(Br)c(-c2ccnc3[nH]ccc23)s1	120	39	260	
6	190			NCC(NC(=O)c1ccc(-c2ccnc3[nH]ccc23)s1)c1ccccc1 (stereo unspecified)				
1	180	0.06	2	NC[C@H](Cc1ccc(F)cc1)NC(=O)c1cc(Br)c(-c2ccnc3[nH]ccc23)s1	500	66	490	
1	170	0.1	1	NC[C@H](Cc1cccc(C(F)(F)F)c1)NC(=O)c1cc(Br)c(-c2ccnc3[nH]ccc23)s1	60	78	530	
8	120			Cc1cc(C(=O)NC(CN)c2ccccc2)sc1-c1ccnc2[nH]ccc12 (stereo unspecified)				
1	100	0.06	2	NC[C@H](Cc1ccccc1)NC(=O)c1cc(Br)c(-c2ccnc3[nH]ccc23)s1	230	21	90	
1	90	0.03		NC[C@H](Cc1cccc(F)c1)NC(=O)c1cc(Br)c(-c2ccnc3[nH]ccc23)s1	240	18	260	Activity (Mus musculus): Dose-dependent effect; IC50 [12]: 40 nM; IC50 [13]: 20000 nM; IC50 [14]: 2500 nM; IC50 [15]: 794 nM; IC50 [16]: 10000 nM
1	80	0.04	3	NCC(Cc1ccccc1)NC(=O)c1cc(Br)c(-c2ccnc3[nH]ccc23)s1 (racemic)	200	45	410	Cmax [4]: 712 ng/mL; clearance [5]: 49 mL/min/kg; half-life [6]: 3.8 h; AUC (Rattus norvegicus [17]): 893 ng·h/mL; Cmax [8]: 248 ng/mL; AUC (Rattus norvegicus [18]): 664 ng·h/mL; F (Rattus norvegicus [19]): 38%
3	50	0.05	2	NC[C@H](Cc1ccccc1C(F)(F)F)NC(=O)c1cc(Br)c(-c2ccnc3[nH]ccc23)s1	60	24	730	
